Laboratory results as given in ChEMBL document CHEMBL1127482 (J Med Chem, 1994).
*1 amine or outer side, *2 acyl side, *3 side chain or, on linkers, in order; H or OH if unused. Where a SMILES comes first, the peptide text is derived from it. Bridges are numbered along the chain shown (N, C = ends). X1 = O=C(CC1(S[*:2])CCCCC1)[*:1]

Key:
Homo sapiens = species: Homo sapiens; experiment: Inhibition of 10 uM ADP induced platelet aggregation in human platelet rich citreated plasma (PRP); format: functional
Procedure, shortened: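 Aggregation is read as the increase in light transmission in an aggregometer, with platelets used within 3 h of collection. IC50 comes from regression of dose-response curves for inhibition of maximal aggregation, adjusted against a standard run in each experiment.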

[1] = biological target: Integrin alpha-IIb/beta-3 (Homo sapiens, UniProt P05106+P08514); experiment: Binding affinity against integrin alpha 2b-beta 3 in enzyme linked immunosorbent assay (ELISA); format: protein-complex assay
Procedure, shortened: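 Purified human platelet αIIbβ3 (from outdated platelets, octyl glucoside extract) in TBS with 20 mM octyl glucoside, 2 mM MgCl2 and 2 mM CaCl2 binds to plate-coated human fibrinogen (10 µg/mL in TBS) with 10-fold serial peptide dilutions for 3 h at room temperature. Bound receptor is detected with rabbit anti-αIIbβ3, then HRP anti-rabbit IgG, with o-phenylenediamine/H2O2 at pH 5.0. IC50 is reported.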

Integrin alpha-5/beta-1 = Integrin alpha-5/beta-1 (Homo sapiens, UniProt P05556+P08648); experiment: Binding affinity against integrin alpha5-beta1 in enzyme linked immunosorbent assay (ELISA); format: protein-complex assay
Sequence of Integrin alpha-5/beta-1 (P05556 21-798 limits assumed): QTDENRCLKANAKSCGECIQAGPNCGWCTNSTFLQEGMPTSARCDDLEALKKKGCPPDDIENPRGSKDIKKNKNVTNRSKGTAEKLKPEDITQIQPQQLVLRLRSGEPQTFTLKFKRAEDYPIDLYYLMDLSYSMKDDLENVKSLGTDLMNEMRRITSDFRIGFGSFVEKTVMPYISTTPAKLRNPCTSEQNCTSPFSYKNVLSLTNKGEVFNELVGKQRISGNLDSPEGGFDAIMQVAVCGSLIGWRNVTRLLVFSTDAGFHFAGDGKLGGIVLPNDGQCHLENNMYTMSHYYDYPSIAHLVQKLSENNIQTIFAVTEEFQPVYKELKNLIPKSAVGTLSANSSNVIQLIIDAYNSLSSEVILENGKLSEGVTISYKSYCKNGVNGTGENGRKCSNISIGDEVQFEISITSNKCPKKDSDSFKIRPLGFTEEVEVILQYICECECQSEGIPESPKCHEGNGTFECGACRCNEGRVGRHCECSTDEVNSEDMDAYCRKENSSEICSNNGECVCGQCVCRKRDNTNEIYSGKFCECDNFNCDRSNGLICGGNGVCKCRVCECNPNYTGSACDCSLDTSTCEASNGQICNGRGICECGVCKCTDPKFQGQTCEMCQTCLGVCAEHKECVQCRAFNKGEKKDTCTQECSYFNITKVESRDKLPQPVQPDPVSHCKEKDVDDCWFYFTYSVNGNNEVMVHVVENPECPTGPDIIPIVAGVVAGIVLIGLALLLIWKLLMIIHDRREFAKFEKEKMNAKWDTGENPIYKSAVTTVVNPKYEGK
Sequence of Integrin alpha-5/beta-1 (P08648 42-894 limits assumed): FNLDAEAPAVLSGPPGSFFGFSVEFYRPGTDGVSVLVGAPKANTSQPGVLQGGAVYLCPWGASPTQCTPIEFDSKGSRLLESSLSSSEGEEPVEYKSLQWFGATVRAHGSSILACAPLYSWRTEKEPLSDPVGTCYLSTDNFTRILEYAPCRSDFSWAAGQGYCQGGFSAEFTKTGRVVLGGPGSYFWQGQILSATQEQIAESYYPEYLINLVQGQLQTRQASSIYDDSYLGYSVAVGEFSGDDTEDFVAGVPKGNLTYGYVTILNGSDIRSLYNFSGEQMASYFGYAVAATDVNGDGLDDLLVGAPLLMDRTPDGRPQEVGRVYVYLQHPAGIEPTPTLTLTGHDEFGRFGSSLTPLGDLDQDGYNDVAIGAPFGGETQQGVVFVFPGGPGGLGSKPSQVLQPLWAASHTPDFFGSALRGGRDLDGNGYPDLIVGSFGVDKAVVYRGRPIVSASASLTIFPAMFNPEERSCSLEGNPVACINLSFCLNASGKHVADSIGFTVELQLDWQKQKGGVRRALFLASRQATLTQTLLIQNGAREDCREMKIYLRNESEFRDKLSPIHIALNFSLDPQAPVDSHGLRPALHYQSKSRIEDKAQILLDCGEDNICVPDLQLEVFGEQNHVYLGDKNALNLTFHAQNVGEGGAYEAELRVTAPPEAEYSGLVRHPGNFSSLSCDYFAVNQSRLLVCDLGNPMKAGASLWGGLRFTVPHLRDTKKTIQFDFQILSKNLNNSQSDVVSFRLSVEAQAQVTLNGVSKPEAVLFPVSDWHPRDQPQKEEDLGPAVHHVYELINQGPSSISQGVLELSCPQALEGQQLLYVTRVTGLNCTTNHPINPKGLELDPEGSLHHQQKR
Sequence of Integrin alpha-5/beta-1 (P08648 895-1049 limits assumed): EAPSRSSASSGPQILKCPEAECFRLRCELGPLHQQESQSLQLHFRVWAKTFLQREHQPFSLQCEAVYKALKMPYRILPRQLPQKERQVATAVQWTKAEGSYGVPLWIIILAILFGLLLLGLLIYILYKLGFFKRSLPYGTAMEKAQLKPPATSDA

Integrin alpha-V/beta-5 = Integrin alpha-V/beta-5 (Homo sapiens, UniProt P06756+P18084); experiment: Binding affinity against integrin alpha V-beta5 in enzyme linked immunosorbent assay (ELISA); format: protein-complex assay
Sequence of Integrin alpha-V/beta-5 (P06756 31-889 limits assumed): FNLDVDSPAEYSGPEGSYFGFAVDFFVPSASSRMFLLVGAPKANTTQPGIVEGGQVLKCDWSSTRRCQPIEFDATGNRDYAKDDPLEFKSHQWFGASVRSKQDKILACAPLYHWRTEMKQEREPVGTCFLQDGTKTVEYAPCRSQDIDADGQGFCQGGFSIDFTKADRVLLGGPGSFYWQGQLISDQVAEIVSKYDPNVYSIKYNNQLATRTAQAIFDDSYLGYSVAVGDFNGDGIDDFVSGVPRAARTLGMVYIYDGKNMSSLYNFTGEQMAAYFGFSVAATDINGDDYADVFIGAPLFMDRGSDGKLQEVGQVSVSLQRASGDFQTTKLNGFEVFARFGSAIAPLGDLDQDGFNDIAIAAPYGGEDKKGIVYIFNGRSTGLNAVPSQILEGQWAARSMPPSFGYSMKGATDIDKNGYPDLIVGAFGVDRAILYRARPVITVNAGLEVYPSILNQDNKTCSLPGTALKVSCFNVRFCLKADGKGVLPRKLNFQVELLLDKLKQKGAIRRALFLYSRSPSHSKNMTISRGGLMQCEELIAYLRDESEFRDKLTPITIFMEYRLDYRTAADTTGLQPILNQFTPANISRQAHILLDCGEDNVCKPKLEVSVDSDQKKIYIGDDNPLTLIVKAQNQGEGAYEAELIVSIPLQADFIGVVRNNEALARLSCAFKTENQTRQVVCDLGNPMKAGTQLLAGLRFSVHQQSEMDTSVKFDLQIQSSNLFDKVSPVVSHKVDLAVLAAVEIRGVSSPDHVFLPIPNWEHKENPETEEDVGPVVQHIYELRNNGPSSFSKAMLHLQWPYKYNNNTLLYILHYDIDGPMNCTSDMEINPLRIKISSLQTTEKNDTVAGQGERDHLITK
Sequence of Integrin alpha-V/beta-5 (P06756 891-1048 limits assumed): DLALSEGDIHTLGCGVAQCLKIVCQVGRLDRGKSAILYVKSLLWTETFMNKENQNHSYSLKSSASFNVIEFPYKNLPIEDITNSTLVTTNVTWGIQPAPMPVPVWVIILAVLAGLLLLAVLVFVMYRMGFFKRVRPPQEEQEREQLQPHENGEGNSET
Sequence of Integrin alpha-V/beta-5 (P18084 24-799 limits assumed): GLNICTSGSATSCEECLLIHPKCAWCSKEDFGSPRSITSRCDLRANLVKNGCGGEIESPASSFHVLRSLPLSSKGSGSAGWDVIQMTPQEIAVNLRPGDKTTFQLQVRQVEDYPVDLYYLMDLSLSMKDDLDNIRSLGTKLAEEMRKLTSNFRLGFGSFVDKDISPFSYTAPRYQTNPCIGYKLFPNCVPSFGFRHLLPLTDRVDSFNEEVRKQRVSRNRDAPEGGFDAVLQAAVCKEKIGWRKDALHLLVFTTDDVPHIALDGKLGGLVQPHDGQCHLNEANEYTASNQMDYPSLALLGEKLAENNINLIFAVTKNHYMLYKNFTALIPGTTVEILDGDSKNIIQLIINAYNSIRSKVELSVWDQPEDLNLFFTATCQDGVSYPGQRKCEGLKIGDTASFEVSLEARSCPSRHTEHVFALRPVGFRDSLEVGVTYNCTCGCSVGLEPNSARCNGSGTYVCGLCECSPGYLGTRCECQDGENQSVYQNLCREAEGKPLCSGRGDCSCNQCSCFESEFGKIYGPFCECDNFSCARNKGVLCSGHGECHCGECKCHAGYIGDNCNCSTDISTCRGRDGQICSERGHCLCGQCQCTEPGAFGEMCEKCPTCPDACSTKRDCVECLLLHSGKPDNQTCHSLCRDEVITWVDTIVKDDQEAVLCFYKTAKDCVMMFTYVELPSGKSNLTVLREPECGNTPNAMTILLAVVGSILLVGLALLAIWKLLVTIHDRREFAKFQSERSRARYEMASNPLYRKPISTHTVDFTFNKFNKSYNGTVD
Procedure, shortened: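 It is added to wells coated with human vitronectin in 0.1 M carbonate, pH 9.6, with 10-fold serial peptide dilutions for 3 h at room temperature. Detection uses rabbit anti-VnR, HRP anti-rabbit IgG and o-phenylenediamine/H2O2.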

Canis familiaris = species: Canis familiaris; experiment: Effect of compound on template bleeding time in dogs; format: functional, Canis lupus familiaris

| Structure (SMILES) | IC50 (Homo sapiens) [nM] | IC50 [1] [nM] | IC50 (Integrin alpha-5/beta-1) [nM] | IC50 (Integrin alpha-V/beta-5) [nM] | Bleeding time (Canis familiaris) [min] |
| --- | --- | --- | --- | --- | --- |
| CCCCOc1ccc(C[C@@H]2NC(=O)[C@H](CC(=O)O)NC(=O)CNC(=O)[C@H](CCCNC(=N)N)NC(=O)[C@H](Cc3c[nH]cn3)NC(=O)CNC(=O)[C@@H](NC(=O)[C@@H](N)CCCNC(=N)N)C3(CCCCC3)SSC[C@@H](C(=O)N[C@@H](CCCNC(=N)N)C(=O)O)NC(=O)[C@H](CCCNC(=N)N)NC2=O)cc1 | 350 | 30 |  |  |  |
| N=C(N)NCCC[C@H](NC(=O)[C@@H]1CSSC2(CCCCC2)[C@H](NC(=O)[C@@H](N)CCCNC(=N)N)C(=O)NCC(=O)N[C@@H](Cc2c[nH]cn2)C(=O)N[C@@H](CCCNC(=N)N)C(=O)NCC(=O)N[C@@H](CC(=O)O)C(=O)N[C@@H](Cc2ccc(Cl)cc2)C(=O)N[C@@H](CCCNC(=N)N)C(=O)N1)C(=O)O | 730 |  | 870 | 15300 |  |
| N=C(N)NCCC[C@H](NC(=O)[C@@H]1CSSC2(CCCCC2)[C@H](NC(=O)[C@@H](N)CCCNC(=N)N)C(=O)NCC(=O)N[C@@H](Cc2c[nH]cn2)C(=O)N[C@@H](CCCNC(=N)N)C(=O)NCC(=O)N[C@@H](CC(=O)O)C(=O)N[C@@H](Cc2ccc(I)cc2)C(=O)N[C@@H](CCCNC(=N)N)C(=O)N1)C(=O)O |  | 10 | 4190 | 4030 |  |
| NC(N)=NCCC[C@H](NC(=O)[C@@H]1CSSC2(CCCCC2)[C@H](NC(=O)[C@@H](N)CCCN=C(N)N)C(=O)NCC(=O)N[C@@H](Cc2c[nH]cn2)C(=O)N[C@@H](CCCN=C(N)N)C(=O)NCC(=O)N[C@@H](CC(=O)O)C(=O)N[C@@H](Cc2ccccc2)C(=O)N[C@@H](CCCN=C(N)N)C(=O)N1)C(=O)O | 620 | 40 |  |  |  |
| COc1ccc(C[C@@H]2NC(=O)[C@H](CC(=O)O)NC(=O)CNC(=O)[C@H](CCCNC(=N)N)NC(=O)[C@H](Cc3c[nH]cn3)NC(=O)CNC(=O)[C@@H](NC(=O)[C@@H](N)CCCNC(=N)N)C3(CCCCC3)SSC[C@@H](C(=O)N[C@@H](CCCNC(=N)N)C(=O)O)NC(=O)[C@H](CCCNC(=N)N)NC2=O)cc1 |  | 20 | 980 | 1050 |  |
| COc1ccc(C[C@@H]2NC(=O)[C@H](CC(=O)O)NC(=O)CNC(=O)[C@H](CCCN=C(N)N)NC(=O)[C@H](Cc3c[nH]cn3)NC(=O)[C@H](CCCN=C(N)N)NC(=O)[C@@H](NC(=O)[C@@H](N)CCCN=C(N)N)C3(CCCCC3)SSC[C@@H](C(=O)N[C@@H](CCCN=C(N)N)C(=O)O)NC(=O)[C@H](CCCN=C(N)N)NC2=O)cc1 | 440 | 70 |  |  |  |
| CC(C)C[C@@H]1NC(=O)[C@H](CC(=O)O)NC(=O)CNC(=O)[C@H](CCCNC(=N)N)NC(=O)[C@H](Cc2c[nH]cn2)NC(=O)CNC(=O)[C@@H](NC(=O)[C@@H](N)CCCNC(=N)N)C2(CCCC2)SSC[C@@H](C(=O)N[C@@H](CCCNC(=N)N)C(=O)O)NC(=O)[C@H](CCCNC(=N)N)NC1=O | 4100 | 30 |  | 340 |  |
| CCOc1ccc(C[C@@H]2NC(=O)[C@H](CC(=O)O)NC(=O)CNC(=O)[C@H](CCCN=C(N)N)NC(=O)[C@@H]3CCCN3C(=O)[C@H](CC(N)=O)NC(=O)[C@@H](NC(C)=O)CSSC[C@@H](C(N)=O)NC(=O)[C@H](CCCN=C(N)N)NC2=O)cc1 | 220 | 4 | 10000 | 8400 |  |
| COc1ccc(C[C@@H]2NC(=O)[C@H](CC(=O)O)NC(=O)CNC(=O)[C@H](CCCNC(=N)N)NC(=O)[C@@H]3CCCN3C(=O)[C@H](CC(N)=O)NC(=O)[C@@H](NC(C)=O)CSSC[C@@H](C(N)=O)NC(=O)[C@H](C)NC2=O)cc1 |  |  |  |  | >30 |
| COc1ccc(C[C@@H]2NC(=O)[C@H](CC(=O)O)NC(=O)CNC(=O)[C@H](CCCNC(=N)N)NC(=O)[C@@H]3CCCN3C(=O)[C@H](CC(N)=O)NC(=O)[C@@H](NC(C)=O)CSSC[C@@H](C(N)=O)NC(=O)[C@H](CCC(=O)O)NC2=O)cc1 |  |  |  |  | > 30 |
| CC(=O)N[C@H]1CSSC[C@@H](C(N)=O)NC(=O)[C@H](CCCN=C(N)N)NC(=O)[C@H](Cc2ccc([N+](=O)[O-])cc2)NC(=O)[C@H](CC(=O)O)NC(=O)CNC(=O)[C@H](CCCN=C(N)N)NC(=O)[C@@H]2CCCN2C(=O)[C@H](CC(N)=O)NC1=O | 840 | 17 |  | 4800 |  |
| COc1ccc(C[C@@H]2NC(=O)[C@H](CC(=O)O)NC(=O)CNC(=O)[C@H](CCCN=C(N)N)NC(=O)[C@@H]3CCCN3C(=O)[C@H](CC(N)=O)NC(=O)[C@@H](NC(C)=O)CSSC[C@@H](C(N)=O)NC(=O)[C@H](CCCN=C(N)N)NC2=O)cc1 |  |  |  |  | 3 |
| NC(N)=NCCC[C@H](NC(=O)[C@@H]1CSSC2(CCCCC2)[C@H](NC(=O)[C@@H](N)CCCN=C(N)N)C(=O)NCC(=O)N[C@@H](Cc2c[nH]cn2)C(=O)N[C@@H](CCCN=C(N)N)C(=O)NCC(=O)N[C@@H](CC(=O)O)C(=O)N[C@@H](Cc2ccc3ccccc3c2)C(=O)N[C@@H](CCCN=C(N)N)C(=O)N1)C(=O)O | 440 | 70 | 7720 |  |  |
| NC(N)=NCCC[C@H](NC(=O)[C@@H]1CSSC2(CCCCC2)[C@H](NC(=O)[C@@H](N)CCCN=C(N)N)C(=O)NCC(=O)N[C@@H](Cc2c[nH]cn2)C(=O)N[C@@H](CCCN=C(N)N)C(=O)NCC(=O)N[C@@H](CC(=O)O)C(=O)N[C@@H](c2ccccc2)C(=O)N[C@@H](CCCN=C(N)N)C(=O)N1)C(=O)O | 680 | 20 |  |  |  |
| CC(C)C[C@@H]1NC(=O)[C@H](CC(=O)O)NC(=O)CNC(=O)[C@H](CCCNC(=N)N)NC(=O)[C@H](Cc2c[nH]cn2)NC(=O)CNC(=O)[C@@H](NC(=O)[C@@H](N)CCCNC(=N)N)C(C)(C)SSC[C@@H](C(=O)N[C@@H](CCCNC(=N)N)C(=O)O)NC(=O)[C@H](CCCNC(=N)N)NC1=O | 9600 | 40 |  | 4930 |  |
| COc1ccc(C[C@@H]2NC(=O)[C@H](CC(=O)O)NC(=O)CNC(=O)[C@H](CCCNC(=N)N)NC(=O)[C@@H]3CCCN3C(=O)[C@H](CC(N)=O)NC(=O)[C@@H](NC(C)=O)CSSC[C@@H](C(N)=O)NC(=O)[C@H](CC(C)C)NC2=O)cc1 |  |  |  |  | 21 |
| CC(C)C[C@@H]1NC(=O)[C@H](CC(=O)O)NC(=O)CNC(=O)[C@H](CCCNC(=N)N)NC(=O)[C@H](Cc2c[nH]cn2)NC(=O)CNC(=O)[C@@H](NC(=O)[C@@H](N)CCCNC(=N)N)C2(CCCCC2)SSC[C@@H](C(=O)N[C@@H](CCCNC(=N)N)C(=O)O)NC(=O)[C@H](CCCNC(=N)N)NC1=O | 3000 | 400 |  | 1580 |  |
| CC[C@H](C)[C@@H]1NC(=O)[C@@H](NC(C)=O)CSSC[C@@H](C(N)=O)NC(=O)[C@H](CCCN=C(N)N)NC(=O)[C@H](Cc2ccc([N+](=O)[O-])cc2)NC(=O)[C@H](CC(=O)O)NC(=O)CNC(=O)[C@H](CCCN=C(N)N)NC(=O)[C@@H]2CCCN2C1=O | 210 | 430 | 1200 | 4300 |  |
| CCCCOc1ccc(C[C@@H]2NC(=O)[C@H](CC(=O)O)NC(=O)CNC(=O)[C@H](CCCNC(=N)N)NC(=O)[C@@H]3CCCN3C(=O)[C@H]([C@@H](C)CC)NC(=O)[C@@H](NC(C)=O)CSSC[C@@H](C(N)=O)NC(=O)[C@H](CCCNC(=N)N)NC2=O)cc1 |  | 16 | 6000 | > 10000 |  |
| COc1ccc(C[C@@H]2NC(=O)[C@H](CC(=O)O)NC(=O)CNC(=O)[C@H](CCCCN)NC(=O)[C@@H]3CCCN3C(=O)[C@H](CC(N)=O)NC(=O)[C@@H](NC(C)=O)CSSC[C@@H](C(N)=O)NC(=O)[C@H](CCCN=C(N)N)NC2=O)cc1 |  |  |  |  | 3.5 |
| CC(C)C[C@@H]1NC(=O)[C@H](CC(=O)O)NC(=O)CNC(=O)[C@H](CCCNC(=N)N)NC(=O)[C@H](Cc2c[nH]cn2)NC(=O)CNC(=O)[C@H](NC(=O)[C@@H](N)CCCNC(=N)N)C(C)(C)SSC[C@@H](C(=O)N[C@@H](CCCNC(=N)N)C(=O)O)NC(=O)[C@H](CCCNC(=N)N)NC1=O | 4100 | 150 |  | 10000 |  |
| CC[C@H](C)[C@@H]1NC(=O)[C@H](NC(C)=O)C(C)(C)SSC[C@@H](C(N)=O)NC(=O)[C@H](CCCNC(=N)N)NC(=O)[C@H](Cc2ccc(OC)cc2)NC(=O)[C@H](CC(=O)O)NC(=O)CNC(=O)[C@H](CCCNC(=N)N)NC(=O)[C@@H]2CCCN2C1=O | 280 | 2 |  |  |  |
| CC[C@H](C)[C@@H]1NC(=O)[C@@H](NC(C)=O)CSSC[C@@H](C(N)=O)NC(=O)[C@H](CCCN=C(N)N)NC(=O)[C@H](Cc2ccccc2)NC(=O)[C@H](CC(=O)O)NC(=O)CNC(=O)[C@H](CCCN=C(N)N)NC(=O)[C@@H]2CCCN2C1=O (Ac-CIPRGDFRC-NH2; disulfide 1-9) | 450 | 14 | 2100 | 10000 |  |
| CC[C@H](C)[C@@H]1NC(=O)[C@@H](NC(C)=O)CSSC[C@@H](C(N)=O)NC(=O)[C@H](CCCNC(=N)N)NC(=O)[C@H](Cc2ccc(O)cc2)NC(=O)[C@H](CC(=O)O)NC(=O)CNC(=O)[C@H](CCCNC(=N)N)NC(=O)[C@@H]2CCCN2C1=O (Ac-CIPRGDYRC-NH2; disulfide 1-9) |  | 3 | 4500 | > 10000 |  |
| CC(C)C[C@@H]1NC(=O)[C@H](CC(=O)O)NC(=O)CNC(=O)[C@H](CCCNC(=N)N)NC(=O)[C@H](Cc2c[nH]cn2)NC(=O)CNC(=O)CC2(CCCCC2)SSC[C@@H](C(=O)N[C@@H](C)C(=O)O)NC(=O)[C@H](CCCNC(=N)N)NC1=O (GHRGDLRCA-OH; linker N-8 via X1) | 5900 | 20 |  | 10000 |  |
